Reference: ChEMBL document CHEMBL5724801, “EUbOPEN Chemogenomics Library - Multiplex” (2024)
Where “and” joins values, the source holds several entries; their conditions need not be identical. Equal values may be shown once.

System: Fibroblast
Experiment: Multiplex assay against human fibroblast
Format: toxicity, cell-based
Outline: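 At seeding, live cells were stained with Hoechst33342, BioTracker Green Microtubule Cytoskeleton Dye, MitoTracker Red and Annexin V Alexa Fluor 680. After compound addition they were imaged on a CQ1 microscope at 37°C and 5% CO2, and CellPathfinder machine-learning gating sorted them into Hoechst high-intensity objects or normal cells, with normal cells further split into healthy, pyknosed or fragmented nuclei and pyknosed cells into mitotic or apoptotic. Tubulin, mitochondrial-mass and membrane-permeability phenotypes are given as per cents of cells with healthy nuclei.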

[1] = 12 h, 1 µM, compound concentration 1 uM
[2] = 12 h, 10 µM, compound concentration 10 uM
[3] = 24 h, 1 µM, compound concentration 1 uM
[4] = 24 h, 10 µM, compound concentration 10 uM
[5] = 48 h, 1 µM, compound concentration 1 uM
[6] = 48 h, 10 µM, compound concentration 10 uM

Cc1cc(C)c(NC(=O)C2CC3CCC2C3)c(C)c1 (centres undefined)
Population Apoptotic (%) [1]: 12% and 10% | Population Fragmented Nuclei (%) [1]: 14.14% and 5.66% | Population Healthy Nuclei (%) [1]: 59.69% and 81.76% | Population Hoechst High Intensity Objects (%) [1]: 0% | Population Membrane Permeable-Phenotype (%) [1]: 3.51% and 5.38% | Population Mitochondria Different-Phenotype (%) [1]: 7.02% and 6.92% | Population Mitotic Cells (%) [1]: 88% and 90% | Population Normal (%) [1]: 100% | Population Pyknosed Nuclei (%) [1]: 26.18% and 12.58% | Population Tubulin-Different-Phenotype (%) [1]: 12.28% and 22.31% | Total Cell Count [1]: 191 and 159 | Population Apoptotic (%) [2]: 10% and 7.69% | Population Fragmented Nuclei (%) [2]: 12.88% and 9.48% | Population Healthy Nuclei (%) [2]: 62.58% and 78.2% | Population Hoechst High Intensity Objects (%) [2]: 0% | Population Membrane Permeable-Phenotype (%) [2]: 3.92% and 3.64% | Population Mitochondria Different-Phenotype (%) [2]: 10.78% and 7.27% | Population Mitotic Cells (%) [2]: 90% and 92.31% | Population Normal (%) [2]: 100% | Population Pyknosed Nuclei (%) [2]: 24.54% and 12.32% | Population Tubulin-Different-Phenotype (%) [2]: 11.76% and 19.39% | Total Cell Count [2]: 163 and 211 | Population Apoptotic (%) [3]: 16.28% and 15.38% | Population Fragmented Nuclei (%) [3]: 13.89% and 7.5% | Population Healthy Nuclei (%) [3]: 66.2% and 84.38% | Population Hoechst High Intensity Objects (%) [3]: 0% | Population Membrane Permeable-Phenotype (%) [3]: 9.09% and 3.7% | Population Mitochondria Different-Phenotype (%) [3]: 5.59% and 6.67% | Population Mitotic Cells (%) [3]: 83.72% and 84.62% | Population Normal (%) [3]: 100% | Population Pyknosed Nuclei (%) [3]: 19.91% and 8.12% | Population Tubulin-Different-Phenotype (%) [3]: 12.59% and 16.3% | Total Cell Count [3]: 216 and 160 | Population Apoptotic (%) [4]: 9.38% and 12% | Population Fragmented Nuclei (%) [4]: 8.88% and 6.07% | Population Healthy Nuclei (%) [4]: 72.19% and 82.24% | Population Hoechst High Intensity Objects (%) [4]: 0% | Population Membrane Permeable-Phenotype (%) [4]: 7.38% and 2.84% | Population Mitochondria Different-Phenotype (%) [4]: 7.38% and 8.52% | Population Mitotic Cells (%) [4]: 90.62% and 88% | Population Normal (%) [4]: 100% | Population Pyknosed Nuclei (%) [4]: 18.93% and 11.68% | Population Tubulin-Different-Phenotype (%) [4]: 22.13% and 22.73% | Total Cell Count [4]: 169 and 214 | Population Apoptotic (%) [5]: 30.77% and 13.33% | Population Fragmented Nuclei (%) [5]: 8.78% and 7.14% | Population Healthy Nuclei (%) [5]: 84.88% and 83.12% | Population Hoechst High Intensity Objects (%) [5]: 0% | Population Membrane Permeable-Phenotype (%) [5]: 1.15% and 5.47% | Population Mitotic Cells (%) [5]: 69.23% and 86.67% | Population Normal (%) [5]: 100% | Population Pyknosed Nuclei (%) [5]: 6.34% and 9.74% | Population Tubulin-Different-Phenotype (%) [5]: 8.62% and 19.53% | Total Cell Count [5]: 205 and 154 | Population Apoptotic (%) [6]: 50% and 17.65% | Population Fragmented Nuclei (%) [6]: 9.04% and 4.07% | Population Healthy Nuclei (%) [6]: 87.77% and 88.24% | Population Hoechst High Intensity Objects (%) [6]: 0% | Population Membrane Permeable-Phenotype (%) [6]: 1.82% and 2.56% | Population Mitochondria Different-Phenotype (%) [6]: 10.91% and 6.15% | Population Mitotic Cells (%) [6]: 50% and 82.35% | Population Normal (%) [6]: 100% | Population Pyknosed Nuclei (%) [6]: 3.19% and 7.69% | Total Cell Count [6]: 188 and 221

C=CC(=O)Nc1cc(Nc2nccc(-n3cc(CN(C)C)c(-c4ccccc4)n3)n2)c(OC)cc1N1CCOCC1 [LAZERTINIB]
Population Fragmented Nuclei (%) [1]: 17.06% and 10.42% | Population Healthy Nuclei (%) [1]: 39.41% and 72.59% | Population Hoechst High Intensity Objects (%) [1]: 0% | Population Membrane Permeable-Phenotype (%) [1]: 5.97% and 4.26% | Population Mitochondria Different-Phenotype (%) [1]: 13.43% and 12.77% | Population Mitotic Cells (%) [1]: 97.3% and 84.09% | Population Normal (%) [1]: 100% | Population Pyknosed Nuclei (%) [1]: 43.53% and 16.99% | Population Tubulin-Different-Phenotype (%) [1]: 26.87% and 71.81% | Total Cell Count [1]: 170 and 259 | Population Apoptotic (%) [2]: 18.84% and 24.56% | Population Fragmented Nuclei (%) [2]: 21.15% and 12.73% | Population Healthy Nuclei (%) [2]: 34.62% and 72.47% | Population Hoechst High Intensity Objects (%) [2]: 0% | Population Membrane Permeable-Phenotype (%) [2]: 1.85% and 8.24% | Population Mitochondria Different-Phenotype (%) [2]: 48.15% and 27.24% | Population Mitotic Cells (%) [2]: 81.16% and 75.44% | Population Normal (%) [2]: 100% | Population Pyknosed Nuclei (%) [2]: 44.23% and 14.81% | Population Tubulin-Different-Phenotype (%) [2]: 55.56% and 80.65% | Total Cell Count [2]: 156 and 385 | Population Fragmented Nuclei (%) [3]: 8.12% and 9.88% | Population Healthy Nuclei (%) [3]: 60.62% and 75.1% | Population Hoechst High Intensity Objects (%) [3]: 0% | Population Membrane Permeable-Phenotype (%) [3]: 6.19% and 3.68% | Population Mitochondria Different-Phenotype (%) [3]: 23.71% and 17.89% | Population Mitotic Cells (%) [3]: 90% and 52.63% | Population Normal (%) [3]: 100% | Population Pyknosed Nuclei (%) [3]: 31.25% and 15.02% | Population Tubulin-Different-Phenotype (%) [3]: 34.02% and 66.32% | Total Cell Count [3]: 160 and 253 | Population Apoptotic (%) [4]: 52.31% and 34.69% | Population Healthy Nuclei (%) [4]: 37.75% and 81.53% | Population Hoechst High Intensity Objects (%) [4]: 0% | Population Membrane Permeable-Phenotype (%) [4]: 5.26% and 2.72% | Population Mitochondria Different-Phenotype (%) [4]: 43.86% and 34.14% | Population Mitotic Cells (%) [4]: 47.69% and 65.31% | Population Normal (%) [4]: 100% | Population Tubulin-Different-Phenotype (%) [4]: 57.89% and 76.44% | Total Cell Count [4]: 151 and 406 | Population Apoptotic (%) [5]: 16.67% and 20.83% | Population Fragmented Nuclei (%) [5]: 12.14% and 10.42% | Population Healthy Nuclei (%) [5]: 77.46% and 80.31% | Population Hoechst High Intensity Objects (%) [5]: 0% | Population Membrane Permeable-Phenotype (%) [5]: 0.75% and 1.92% | Population Mitochondria Different-Phenotype (%) [5]: 11.19% and 8.17% | Population Mitotic Cells (%) [5]: 83.33% and 79.17% | Population Normal (%) [5]: 100% | Population Pyknosed Nuclei (%) [5]: 10.4% and 9.27% | Population Tubulin-Different-Phenotype (%) [5]: 27.61% and 62.5% | Total Cell Count [5]: 173 and 259 | Population Apoptotic (%) [6]: 64.71% and 51.61% | Population Fragmented Nuclei (%) [6]: 24.65% and 10.26% | Population Healthy Nuclei (%) [6]: 51.41% and 82.52% | Population Hoechst High Intensity Objects (%) [6]: 0% | Population Membrane Permeable-Phenotype (%) [6]: 1.37% and 2.82% | Population Mitotic Cells (%) [6]: 35.29% and 48.39% | Population Normal (%) [6]: 100% | Population Tubulin-Different-Phenotype (%) [6]: 49.32% and 60.73%

Cc1cc(C)cc(C(=O)NOCCCCCC(=O)NO)c1
Population Apoptotic (%) [1]: 12.9% and 17.65% | Population Fragmented Nuclei (%) [1]: 11.22% and 2.55% | Population Healthy Nuclei (%) [1]: 72.96% and 88.78% | Population Hoechst High Intensity Objects (%) [1]: 0% | Population Membrane Permeable-Phenotype (%) [1]: 5.59% and 1.15% | Population Mitochondria Different-Phenotype (%) [1]: 6.99% and 10.34% | Population Mitotic Cells (%) [1]: 87.1% and 82.35% | Population Normal (%) [1]: 100% | Population Pyknosed Nuclei (%) [1]: 15.82% and 8.67% | Population Tubulin-Different-Phenotype (%) [1]: 8.39% and 11.49% | Total Cell Count [1]: 196 | Population Apoptotic (%) [2]: 12% and 31.25% | Population Fragmented Nuclei (%) [2]: 15.5% and 6.05% | Population Healthy Nuclei (%) [2]: 72% and 86.51% | Population Hoechst High Intensity Objects (%) [2]: 0% | Population Membrane Permeable-Phenotype (%) [2]: 6.94% and 1.61% | Population Mitochondria Different-Phenotype (%) [2]: 5.56% and 6.45% | Population Mitotic Cells (%) [2]: 88% and 68.75% | Population Normal (%) [2]: 100% | Population Pyknosed Nuclei (%) [2]: 12.5% and 7.44% | Population Tubulin-Different-Phenotype (%) [2]: 9.03% and 6.45% | Total Cell Count [2]: 200 and 215 | Population Apoptotic (%) [3]: 13.33% and 23.08% | Population Fragmented Nuclei (%) [3]: 12.92% and 3.9% | Population Healthy Nuclei (%) [3]: 79.9% and 89.76% | Population Hoechst High Intensity Objects (%) [3]: 0% | Population Membrane Permeable-Phenotype (%) [3]: 4.79% and 2.17% | Population Mitochondria Different-Phenotype (%) [3]: 3.59% and 7.07% | Population Mitotic Cells (%) [3]: 86.67% and 76.92% | Population Normal (%) [3]: 100% | Population Pyknosed Nuclei (%) [3]: 7.18% and 6.34% | Population Tubulin-Different-Phenotype (%) [3]: 3.59% and 8.15% | Total Cell Count [3]: 209 and 205 | Population Apoptotic (%) [4]: 63.64% and 52.94% | Population Healthy Nuclei (%) [4]: 80.39% and 88.26% | Population Hoechst High Intensity Objects (%) [4]: 0% | Population Membrane Permeable-Phenotype (%) [4]: 3.66% and 0% | Population Mitochondria Different-Phenotype (%) [4]: 2.44% and 4.26% | Population Mitotic Cells (%) [4]: 36.36% and 47.06% | Population Normal (%) [4]: 100% | Population Pyknosed Nuclei (%) [4]: 5.39% and 7.98% | Population Tubulin-Different-Phenotype (%) [4]: 3.66% and 2.66% | Total Cell Count [4]: 204 and 213 | Population Apoptotic (%) [5]: 47.37% and 53.33% | Population Fragmented Nuclei (%) [5]: 8.06% and 10.87% | Population Healthy Nuclei (%) [5]: 82.94% and 82.61% | Population Hoechst High Intensity Objects (%) [5]: 0% | Population Membrane Permeable-Phenotype (%) [5]: 0.57% and 1.58% | Population Mitotic Cells (%) [5]: 52.63% and 46.67% | Population Normal (%) [5]: 100% | Population Pyknosed Nuclei (%) [5]: 9% and 6.52% | Population Tubulin-Different-Phenotype (%) [5]: 2.29% and 8.42% | Total Cell Count [5]: 211 and 230 | Population Apoptotic (%) [6]: 44.19% and 95.35% | Population Healthy Nuclei (%) [6]: 57.64% and 74.04% | Population Hoechst High Intensity Objects (%) [6]: 0% | Population Membrane Permeable-Phenotype (%) [6]: 1.71% and 10.39% | Population Normal (%) [6]: 100% | Population Pyknosed Nuclei (%) [6]: 21.18% and 20.67% | Population Tubulin-Different-Phenotype (%) [6]: 4.27% and 13.64% | Total Cell Count [6]: 203 and 208
